# UPR XBP1 act – activators of adaptive XBP1 UPR arm, primary screen, cell-based, CHO-XBP1 luciferase reporter, luminescence, uHTS; IRE1-XBP1 UPR activation; percent of tunicamycin response, DMSO as zero; activation, % at 20 µM; hit rate 0.33% among 330,000; AID 463104, 2010;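 active means versus positive control, 20 µM dose yields 30% or more activation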;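 further: 100% = tunicamycin at 10 µg/mL and 0% = DMSO only wells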
#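 Material – CHO cell line with stable XBP1 luciferase reporter · Buffer or medium – F12 plus 10% FBS · Compound – single point, 20 µM final compound, 1% DMSO · Schedule – 16-18 h cell attachment at 37 °C, then 6 h compound exposure · Signal – Steady-Glo luminescence read · Benchmarks – high control tunicamycin 10 µg/mL final, low control DMSO vehicle only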
# CHOP inh – inhibitors of CHOP promoter induction, primary screen, cell-based, unfolded protein response, luciferase reporter. hit rate 3.8% among 220,000. CHO-K1 CHOP-promoter luciferase, tunicamycin-induced, 15-18 h. inhibition, % at 10 µM;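 active means compounds that reduced the stress-induced luciferase reporter signal by more than about 70% of percent inhibition, limit read from the data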;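 further: 0% = tunicamycin plus vehicle and 100% = wells without tunicamycin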
# TLR4-MyD88 BLA – inhibitors of TLR4-MyD88 association in cells, primary screen, cell-based, HeLa CL3-4, BLA complementation, FRET ratio; Toll-like receptor 4 (Homo sapiens) + Myeloid differentiation primary response protein …; HeLa CL3-4 TLR4/MyD88 BLA complementation; inhibition, % at 8.4 µM; hit rate 0.18% among 200,000; AID 861, 2007; in the data active means inhibition above about 25%;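 further: 0% = vehicle and 100% = reference inhibitor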
# NOD2-RIPK2 inh – NOD2-RIPK2 binding disruptors in cells, primary screen, fluorescence, CHO cells, BLA complementation; CCF4 ratio; hit rate 0.38% among 360,000; AID 624267, 2012; Receptor-interacting serine/threonine-protein kinase 2 (Homo sapiens), O43353; inhibition, % at 4.98 µM; in the data active means inhibition above about 21%;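 further: 0% = vehicle only and 100% = reference blocker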
# UPR CHOP act – activators of apoptotic CHOP UPR arm, primary screen, cell-based, CHO-CHOP luciferase reporter, luminescence, uHTS; UPR activation; percent of tunicamycin response over DMSO baseline; activation, % at 10 µM; hit rate 0.34% among 330,000; AID 449763, 2010;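 active means at 10 µM dose, activation of 40% or more, normalized to positive control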;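 further: 100% = tunicamycin at 10 µg/mL and 0% = DMSO alone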
#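 Assay system: CHO-CHOP cells, stable luciferase reporter of PERK-eIF2a-CHOP signalling / Buffer or medium: F12 plus 10% serum / Compound dosing: one dose, 10 µM in 0.5% DMSO / Times: 6 h compound treatment, 37 °C / Technique: luciferase luminescence / Read-out: % reporter activation, DMSO baseline versus tunicamycin full activation / Benchmarks: tunicamycin and DMSO controls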
# TLR9-MyD88 inh – inhibitors of TLR9-MyD88 association in cells, primary screen, cell-based, CHO, BLA complementation, fluorescence; Toll-like receptor 9 (Homo sapiens) + Myeloid differentiation primary response protein …; hit rate 0.21% among 340,000; inhibition, % at 4.98 µM; CCF4 FRET ratio;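 active means inhibition above the mean over all tested compounds plus 3 SD, cut at about 21% in these data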;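 further: 0% = DMSO only wells and 100% = clavulanate BLA inhibitor control wells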
# Numbers without * were called inactive; . = no result shown. The full list was thinned out, with hits kept by preference.
SMILES,UPR XBP1 act,CHOP inh,TLR4-MyD88 BLA,NOD2-RIPK2 inh,UPR CHOP act,TLR9-MyD88 inh
COc1cc(OC)cc(C(=O)N2CCC(C(=O)NCCc3ccccc3)CC2)c1,-2,.,.,6,3,0
CCCCOC(=O)Cn1c(=O)n(CC(=O)OCCCC)c2ccccc21,-4,2,-5,0,-2,1
Cc1ccc(-c2cc(C(F)F)nc(NCc3cccnc3)n2)cc1,-1,76*,-12,4,3,0
Cc1ccc2nc(/C(C#N)=C\c3ccc(N4CCOCC4)o3)[nH]c2c1,3,8,12,8,3,8
O=C(NC1CCCCC1)C(c1cccs1)N(C(=O)Cc1c[nH]c2ccccc12)c1ccc(F)cc1 (stereo not drawn),6,91*,0,-7,-1,-6
N#Cc1ccc(C(C(=O)NC2CCCCC2)n2c(=O)c(-c3ccco3)nc3ccccc32)cc1 (stereo not drawn),.,.,.,-1,.,.
O=C1NC[C@H](CCCCN2CCN(CCC3CCCCC3)C(=O)C2=O)N(CCc2ccc(O)cc2)C1=O,.,.,.,-8,.,.
CCN(CC)S(=O)(=O)c1ccc(Cl)c(C(=O)OC2CC(C)OC2=O)c1 (stereo not drawn),4,.,.,-2,0,-10
Cc1cc(NC(=O)c2c(F)cccc2Cl)n(-c2nc3ccccc3[nH]2)n1,0,75*,-16,8,-2,4
COc1ccc(CCCNC(=O)C2CCC(=O)N(CC3CCCCC3)C2)cc1 (stereo not drawn),1,.,.,-2,2,0
C=CCOc1ccccc1CNc1ccccc1C,-3,70*,8,3,0,-2
O=C(Nc1cccc2ccccc12)c1csc(COCCO)n1,.,.,.,7,.,.
CCOC(=O)c1c(-c2ccc(-c3ccccc3)cc2)csc1NC(=O)C1C2CCC(O2)C1C(=O)O (stereo not drawn),-3,88*,5,-11,-1,-8
O=C(COC(=O)CC1CC2CCC1C2)Nc1ccccc1Cl (stereo not drawn),-1,.,.,-8,-1,2
O=C(c1cccs1)N1N=C(c2ccccc2)CC1c1ccccc1 (stereo not drawn),3,78*,7,5,-1,-6
O=C(O)c1nn(CC(=O)N(C2CCCCC2)C2CCCCC2)c(=O)c2ccccc12,-3,93*,-3,-6,3,13
COC(=O)c1cc(Nc2cc(C)c3ccc(O)cc3n2)cc(C(=O)OC)c1,0,71*,.,7,-1,-12
Clc1ccc(Cc2noc(-c3cccs3)n2)cc1,4,87*,7,11,3,-1
CCOc1ccc(C(=O)NCCc2ccc3c(c2)OCCO3)cc1,-3,-2,-1,-12,0,-3
CC(C)NC(=S)N/N=C/c1cccs1,2,19,2,1,5,7
CC(C)c1nc2sc3ccccc3c(=O)c2c(=O)n1Cc1ccccc1,-2,11,.,-6,0,-1
CCOC(=O)c1ccccc1NC(=O)c1ccc(NS(C)(=O)=O)cc1,6,80*,-2,-6,-1,4
Cc1nc(Nc2ccc(Cl)cc2Cl)sc1C(=O)Nc1ccccc1,0,68,-11,-1,-1,1
O=[N+]([O-])c1ccc(-c2ccc(/C=N/c3c(-c4ccco4)nc4ccccn34)o2)c(Cl)c1,.,79*,-9,.,.,.
COc1cc(C(O)CO)ccc1OS(=O)(=O)O (stereo not drawn),-5,54,.,-4,0,-4
SMILES,UPR XBP1 act,CHOP inh,TLR4-MyD88 BLA,NOD2-RIPK2 inh,UPR CHOP act,TLR9-MyD88 inh
Cc1cccc(Nc2nc(-c3ccc(F)c(C)c3)cs2)n1,4,.,.,4,7,2
Cc1cc(C(=O)COC(=O)c2ccccc2O)c(C)n1CC1CCCO1 (stereo not drawn),-9,.,.,-11,-9,4
COc1ccccc1-c1nc(-c2ccc(Br)o2)no1,3,73*,-9,-6,2,3
CCCCCn1c(CCC(=O)Oc2ccccc2OC)nc2c1c(=O)[nH]c(=O)n2CCCC,-3,71*,10,-3,2,15
O=C(CN1CCN(Cc2cccc(F)c2)CC1)NCc1ccccc1,-2,.,.,-6,-1,8
Cc1cc(C)c(C(O)c2ncc(-c3ccccc3F)[nH]2)c(C)c1 (stereo not drawn),.,.,.,5,.,.
CCOc1ccc(N2CCc3c(C)nc(SC)nc32)cc1,3,96*,3,-7,-1,-8
CC(C)Oc1ccc(C(=O)NCC(=O)N2CCN(S(=O)(=O)/C=C/c3ccccc3)CC2)cc1,-3,.,.,-2,1,-12
O=C(Cn1ncc(Cl)c(Cl)c1=O)N1CCOCC1,1,-35,17,3,1,.
CC(Nc1c[nH]c(=O)[nH]c1=O)c1ccccc1 (stereo not drawn),-3,.,.,3,-1,1
O=C(CNC(=O)c1ccco1)OCc1cccc(Cl)c1,-1,74*,-11,0,-2,-3
Oc1ccccc1N=Nc1ccccc1O,.,73*,-5,10,.,2
CC(=O)NC(NC(=S)Nc1ccc(C)cc1C)C(Cl)(Cl)Cl (stereo not drawn),-1,-2,.,-1,-1,7
COC(=O)Nc1ccc(S(=O)(=O)Nc2ccc(C)cc2)cc1,.,14,-3,.,.,.
CC1CCC(NC(=O)c2ccc(/C=C3\Oc4ccccc4N(C)C3=O)cc2)CC1 (stereo not drawn),.,91*,0,.,.,.
O=C(O)Cn1ccc2cc(S(=O)(=O)N3CCCCC3)ccc21,.,.,.,-6,.,-3
COc1ccc(-n2cc(-c3ccccc3)c3c(N4CC(C)OC(C)C4)ncnc32)cc1 (stereo not drawn),3,73*,-9,2,1,1
O=C(c1sccc1-c1ccccc1)N1CCN(S(=O)(=O)c2ccccc2F)CC1,-2,.,.,-2,0,-1
COc1ccc(S(=O)(=O)NC2CCCCC2)cc1C,-3,83*,5,-11,-2,-11
O=[N+]([O-])c1ccccc1/C=C/C=N/n1c(-c2ccc(Cl)cc2)n[nH]c1=S,0,82*,-5,-9,-2,5
CC1(C)CC(CCNS(=O)(=O)c2ccccc2)(c2ccccc2)CCO1 (stereo not drawn),-1,-9,3,-17,1,-1
COc1ccccc1C(=O)Oc1ccc2ccc(=O)oc2c1,2,.,.,-21,2,-5
